Measurements reported in ChEMBL document CHEMBL4330096, “Discovery of potent and selective 5-azaindazole inhibitors of leucine-rich repeat kinase 2 (LRRK2) - Part 1” (Bioorg Med Chem Lett, 2019).

Experiments:
[1] = target: T1, Eukaryotic elongation factor 2 kinase (Homo sapiens) (UniProt O00418); assay: Inhibition of EF2K (unknown origin) at 10 uM relative to control
T1 sequence (whole entry): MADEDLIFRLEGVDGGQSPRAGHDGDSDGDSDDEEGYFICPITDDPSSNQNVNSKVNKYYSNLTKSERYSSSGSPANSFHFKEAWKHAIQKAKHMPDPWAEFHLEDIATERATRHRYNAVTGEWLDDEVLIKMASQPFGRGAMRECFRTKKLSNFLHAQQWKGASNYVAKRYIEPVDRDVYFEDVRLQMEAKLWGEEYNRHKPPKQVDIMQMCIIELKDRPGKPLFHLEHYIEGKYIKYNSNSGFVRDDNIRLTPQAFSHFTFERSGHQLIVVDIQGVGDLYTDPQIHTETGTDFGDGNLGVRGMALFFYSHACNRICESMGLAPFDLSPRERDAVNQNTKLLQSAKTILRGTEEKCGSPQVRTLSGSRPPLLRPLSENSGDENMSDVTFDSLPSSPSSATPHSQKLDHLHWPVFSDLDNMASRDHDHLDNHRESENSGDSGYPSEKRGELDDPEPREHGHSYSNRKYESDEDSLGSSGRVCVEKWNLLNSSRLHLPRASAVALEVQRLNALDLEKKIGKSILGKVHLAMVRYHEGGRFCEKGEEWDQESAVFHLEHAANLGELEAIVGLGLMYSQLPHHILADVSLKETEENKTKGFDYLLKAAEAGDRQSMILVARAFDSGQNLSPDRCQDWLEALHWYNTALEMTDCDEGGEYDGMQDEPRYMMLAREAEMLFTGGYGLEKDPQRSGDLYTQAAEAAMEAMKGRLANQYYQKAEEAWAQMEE
In short: (§1)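 Single-point screen of each compound against a panel of 59 protein kinases, at 1 or 10 μM. The panel data are also summarised as a rescaled geometric mean selectivity score.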

[2] = target: Dual specificity mitogen-activated protein kinase kinase 1 (Homo sapiens) (UniProt Q02750); assay: Inhibition of MKK1 (unknown origin) at 10 uM relative to control
Sequence of Dual specificity mitogen-activated protein kinase kinase 1 (Homo sapiens) (Q02750 whole entry): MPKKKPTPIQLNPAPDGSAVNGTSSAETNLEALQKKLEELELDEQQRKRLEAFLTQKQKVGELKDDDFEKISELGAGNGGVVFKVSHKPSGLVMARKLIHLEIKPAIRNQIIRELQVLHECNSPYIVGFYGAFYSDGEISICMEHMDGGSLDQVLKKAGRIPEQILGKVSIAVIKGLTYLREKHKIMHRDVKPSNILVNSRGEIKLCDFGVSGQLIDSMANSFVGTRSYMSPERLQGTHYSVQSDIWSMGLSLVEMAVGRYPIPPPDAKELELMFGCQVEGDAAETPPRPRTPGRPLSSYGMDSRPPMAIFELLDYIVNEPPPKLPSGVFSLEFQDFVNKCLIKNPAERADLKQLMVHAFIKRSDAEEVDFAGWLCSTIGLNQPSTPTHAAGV
In short: (§2)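 Single-concentration screen of each compound against a 59-protein-kinase panel, run at 10 µM or 1 µM. Activity relative to control is shown as a heat map across the panel.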

[3] = target: Serine/threonine-protein kinase Chk2 (Homo sapiens) (UniProt O96017); assay: Inhibition of CHK2 (unknown origin) at 10 uM relative to control; in short: as §1
Sequence of Serine/threonine-protein kinase Chk2 (Homo sapiens) (O96017 whole entry): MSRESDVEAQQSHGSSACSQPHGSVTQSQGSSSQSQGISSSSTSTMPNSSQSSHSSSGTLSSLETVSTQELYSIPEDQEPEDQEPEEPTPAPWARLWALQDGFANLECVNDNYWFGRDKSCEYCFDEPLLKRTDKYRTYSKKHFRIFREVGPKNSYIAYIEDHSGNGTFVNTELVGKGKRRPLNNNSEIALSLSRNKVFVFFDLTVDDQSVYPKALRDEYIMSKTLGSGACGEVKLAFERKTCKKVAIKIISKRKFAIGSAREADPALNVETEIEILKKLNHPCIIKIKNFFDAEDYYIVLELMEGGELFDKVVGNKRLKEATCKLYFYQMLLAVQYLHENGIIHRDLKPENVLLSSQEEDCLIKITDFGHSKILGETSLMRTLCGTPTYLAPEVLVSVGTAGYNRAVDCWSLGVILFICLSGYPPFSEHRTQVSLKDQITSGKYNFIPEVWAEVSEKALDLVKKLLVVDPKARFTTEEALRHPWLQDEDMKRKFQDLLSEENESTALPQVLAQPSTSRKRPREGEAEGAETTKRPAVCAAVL

[4] = target: Phosphorylase kinase (Homo sapiens) (UniProt P15735+P46020+P46019+Q93100+Q16816); assay: Inhibition of PHK (unknown origin) at 10 uM relative to control; format: protein-complex assay; in short: as §2
[5] = target: MAP kinase-interacting serine/threonine-protein kinase 2 (Homo sapiens) (UniProt Q9HBH9); assay: Inhibition of MNK2 (unknown origin) at 10 uM relative to control; in short: as §2
Sequence of MAP kinase-interacting serine/threonine-protein kinase 2 (Homo sapiens) (Q9HBH9 whole entry, looked up): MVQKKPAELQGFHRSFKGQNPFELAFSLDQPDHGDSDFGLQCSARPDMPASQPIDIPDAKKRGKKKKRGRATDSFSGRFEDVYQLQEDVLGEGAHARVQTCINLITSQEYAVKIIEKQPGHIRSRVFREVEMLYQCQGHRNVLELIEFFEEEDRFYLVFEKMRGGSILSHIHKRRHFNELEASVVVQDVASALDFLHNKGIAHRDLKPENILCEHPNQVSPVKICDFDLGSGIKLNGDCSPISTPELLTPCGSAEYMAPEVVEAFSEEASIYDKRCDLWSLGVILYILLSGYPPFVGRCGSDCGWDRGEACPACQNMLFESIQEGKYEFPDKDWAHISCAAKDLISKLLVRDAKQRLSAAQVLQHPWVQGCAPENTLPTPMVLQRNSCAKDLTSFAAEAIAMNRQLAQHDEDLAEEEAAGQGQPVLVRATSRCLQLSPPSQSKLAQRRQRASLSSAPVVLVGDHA

[6] = target: Rho-associated protein kinase 2 (Homo sapiens) (UniProt O75116); assay: Inhibition of ROCK2 (unknown origin) at 10 uM relative to control; in short: as §2
Sequence of Rho-associated protein kinase 2 (Homo sapiens) (O75116 whole entry, looked up): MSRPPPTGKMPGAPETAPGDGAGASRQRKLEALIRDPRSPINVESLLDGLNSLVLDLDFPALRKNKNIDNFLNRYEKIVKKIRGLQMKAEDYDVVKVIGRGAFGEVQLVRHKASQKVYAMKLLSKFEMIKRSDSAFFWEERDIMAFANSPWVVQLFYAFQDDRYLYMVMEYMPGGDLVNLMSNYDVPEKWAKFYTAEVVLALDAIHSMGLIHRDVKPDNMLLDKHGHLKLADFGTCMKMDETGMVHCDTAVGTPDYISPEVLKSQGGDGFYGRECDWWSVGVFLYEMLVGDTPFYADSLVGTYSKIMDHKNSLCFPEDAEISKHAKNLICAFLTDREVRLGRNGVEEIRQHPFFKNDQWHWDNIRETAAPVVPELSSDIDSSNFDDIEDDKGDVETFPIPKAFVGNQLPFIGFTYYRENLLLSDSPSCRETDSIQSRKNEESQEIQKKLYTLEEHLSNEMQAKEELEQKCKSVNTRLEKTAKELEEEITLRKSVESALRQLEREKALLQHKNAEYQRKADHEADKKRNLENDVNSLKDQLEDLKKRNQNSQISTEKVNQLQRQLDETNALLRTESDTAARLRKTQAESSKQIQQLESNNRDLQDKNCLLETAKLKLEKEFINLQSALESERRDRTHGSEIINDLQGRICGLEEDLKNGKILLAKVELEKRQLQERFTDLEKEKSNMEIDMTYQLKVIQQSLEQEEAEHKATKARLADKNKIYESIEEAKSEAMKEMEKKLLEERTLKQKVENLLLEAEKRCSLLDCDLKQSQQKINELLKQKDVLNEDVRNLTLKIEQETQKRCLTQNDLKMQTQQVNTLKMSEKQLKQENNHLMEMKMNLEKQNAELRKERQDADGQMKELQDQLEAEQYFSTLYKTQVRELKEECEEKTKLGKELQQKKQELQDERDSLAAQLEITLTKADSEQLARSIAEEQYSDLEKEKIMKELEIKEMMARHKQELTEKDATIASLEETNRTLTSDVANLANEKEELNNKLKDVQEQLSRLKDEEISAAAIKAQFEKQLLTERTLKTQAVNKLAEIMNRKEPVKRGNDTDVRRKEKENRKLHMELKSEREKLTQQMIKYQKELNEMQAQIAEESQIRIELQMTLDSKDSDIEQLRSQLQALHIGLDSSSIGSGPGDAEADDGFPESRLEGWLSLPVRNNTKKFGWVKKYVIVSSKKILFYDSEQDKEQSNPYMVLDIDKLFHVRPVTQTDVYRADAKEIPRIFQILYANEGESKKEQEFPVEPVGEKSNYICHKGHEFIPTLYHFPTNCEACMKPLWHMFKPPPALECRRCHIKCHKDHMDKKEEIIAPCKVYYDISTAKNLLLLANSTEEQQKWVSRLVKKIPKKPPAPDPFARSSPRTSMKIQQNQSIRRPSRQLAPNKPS

[7] = target: T2, Protein kinase C zeta type (Homo sapiens) (UniProt Q05513); assay: Inhibition of PKCz (unknown origin) at 10 uM relative to control; in short: as §2
T2 sequence (whole entry): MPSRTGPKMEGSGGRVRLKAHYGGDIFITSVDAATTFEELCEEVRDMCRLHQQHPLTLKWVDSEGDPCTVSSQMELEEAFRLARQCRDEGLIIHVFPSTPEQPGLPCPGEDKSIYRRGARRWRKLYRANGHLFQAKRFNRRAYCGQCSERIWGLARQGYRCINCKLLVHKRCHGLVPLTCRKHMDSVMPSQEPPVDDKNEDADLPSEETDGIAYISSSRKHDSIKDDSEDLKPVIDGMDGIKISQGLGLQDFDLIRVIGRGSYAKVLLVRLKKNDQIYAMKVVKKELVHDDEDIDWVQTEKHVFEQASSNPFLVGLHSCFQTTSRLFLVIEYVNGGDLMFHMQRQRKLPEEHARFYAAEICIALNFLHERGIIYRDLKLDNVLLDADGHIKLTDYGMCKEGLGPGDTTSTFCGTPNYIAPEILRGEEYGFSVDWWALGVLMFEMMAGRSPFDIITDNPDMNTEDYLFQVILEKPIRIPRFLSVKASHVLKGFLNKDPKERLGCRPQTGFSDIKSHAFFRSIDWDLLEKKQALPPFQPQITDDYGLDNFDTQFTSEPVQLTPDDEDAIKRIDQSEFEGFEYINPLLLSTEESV

[8] = target: Maternal embryonic leucine zipper kinase (Homo sapiens) (UniProt Q14680); assay: Inhibition of MELK (unknown origin) at 10 uM relative to control; in short: as §2
Sequence of Maternal embryonic leucine zipper kinase (Homo sapiens) (Q14680 whole entry, looked up): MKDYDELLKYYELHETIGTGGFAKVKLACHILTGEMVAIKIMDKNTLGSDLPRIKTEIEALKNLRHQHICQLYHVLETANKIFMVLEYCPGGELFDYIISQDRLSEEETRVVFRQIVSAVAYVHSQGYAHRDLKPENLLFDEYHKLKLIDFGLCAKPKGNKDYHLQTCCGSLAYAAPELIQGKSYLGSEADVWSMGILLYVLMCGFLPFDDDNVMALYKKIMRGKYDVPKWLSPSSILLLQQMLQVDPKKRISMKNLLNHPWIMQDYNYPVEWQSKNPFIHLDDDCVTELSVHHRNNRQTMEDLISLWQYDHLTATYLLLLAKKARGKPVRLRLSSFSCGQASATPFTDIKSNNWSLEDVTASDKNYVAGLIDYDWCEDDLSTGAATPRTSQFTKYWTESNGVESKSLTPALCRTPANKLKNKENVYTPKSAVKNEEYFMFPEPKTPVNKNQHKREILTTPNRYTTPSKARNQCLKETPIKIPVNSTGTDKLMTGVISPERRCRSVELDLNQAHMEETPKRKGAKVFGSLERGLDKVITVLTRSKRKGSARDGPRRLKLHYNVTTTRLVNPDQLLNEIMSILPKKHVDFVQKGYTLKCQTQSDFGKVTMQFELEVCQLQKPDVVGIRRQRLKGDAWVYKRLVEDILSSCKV

[9] = target: T3, Serine/threonine-protein kinase D1 (Homo sapiens) (UniProt Q15139); assay: Inhibition of PKD1 (unknown origin) at 10 uM relative to control; in short: as §2
T3 sequence (whole entry): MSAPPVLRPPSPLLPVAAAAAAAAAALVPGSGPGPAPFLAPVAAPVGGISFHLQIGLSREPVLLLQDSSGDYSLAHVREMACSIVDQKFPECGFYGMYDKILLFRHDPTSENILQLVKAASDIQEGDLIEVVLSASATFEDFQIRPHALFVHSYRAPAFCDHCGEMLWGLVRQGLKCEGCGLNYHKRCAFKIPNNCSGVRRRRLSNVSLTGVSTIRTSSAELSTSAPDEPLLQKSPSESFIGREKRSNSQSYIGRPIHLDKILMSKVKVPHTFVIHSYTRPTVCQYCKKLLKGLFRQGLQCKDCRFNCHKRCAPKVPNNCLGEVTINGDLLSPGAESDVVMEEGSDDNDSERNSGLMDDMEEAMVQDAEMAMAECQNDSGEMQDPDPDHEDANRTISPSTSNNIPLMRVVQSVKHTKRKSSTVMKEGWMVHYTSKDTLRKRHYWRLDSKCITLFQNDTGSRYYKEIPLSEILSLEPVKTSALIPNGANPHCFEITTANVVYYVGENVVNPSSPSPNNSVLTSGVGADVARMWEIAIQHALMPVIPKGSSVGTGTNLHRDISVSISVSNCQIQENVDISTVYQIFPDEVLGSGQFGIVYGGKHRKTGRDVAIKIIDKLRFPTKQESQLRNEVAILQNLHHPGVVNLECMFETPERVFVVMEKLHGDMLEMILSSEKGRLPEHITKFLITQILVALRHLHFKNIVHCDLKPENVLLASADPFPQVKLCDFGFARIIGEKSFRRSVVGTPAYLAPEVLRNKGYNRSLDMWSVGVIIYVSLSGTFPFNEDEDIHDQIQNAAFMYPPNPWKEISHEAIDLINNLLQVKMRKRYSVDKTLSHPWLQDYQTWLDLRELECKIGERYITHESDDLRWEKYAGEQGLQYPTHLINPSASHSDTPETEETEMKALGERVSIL

[10] = target: SRSF protein kinase 1 (Homo sapiens) (UniProt Q96SB4); assay: Inhibition of SRPK1 (unknown origin) at 10 uM relative to control
Sequence of SRSF protein kinase 1 (Homo sapiens) (Q96SB4 whole entry): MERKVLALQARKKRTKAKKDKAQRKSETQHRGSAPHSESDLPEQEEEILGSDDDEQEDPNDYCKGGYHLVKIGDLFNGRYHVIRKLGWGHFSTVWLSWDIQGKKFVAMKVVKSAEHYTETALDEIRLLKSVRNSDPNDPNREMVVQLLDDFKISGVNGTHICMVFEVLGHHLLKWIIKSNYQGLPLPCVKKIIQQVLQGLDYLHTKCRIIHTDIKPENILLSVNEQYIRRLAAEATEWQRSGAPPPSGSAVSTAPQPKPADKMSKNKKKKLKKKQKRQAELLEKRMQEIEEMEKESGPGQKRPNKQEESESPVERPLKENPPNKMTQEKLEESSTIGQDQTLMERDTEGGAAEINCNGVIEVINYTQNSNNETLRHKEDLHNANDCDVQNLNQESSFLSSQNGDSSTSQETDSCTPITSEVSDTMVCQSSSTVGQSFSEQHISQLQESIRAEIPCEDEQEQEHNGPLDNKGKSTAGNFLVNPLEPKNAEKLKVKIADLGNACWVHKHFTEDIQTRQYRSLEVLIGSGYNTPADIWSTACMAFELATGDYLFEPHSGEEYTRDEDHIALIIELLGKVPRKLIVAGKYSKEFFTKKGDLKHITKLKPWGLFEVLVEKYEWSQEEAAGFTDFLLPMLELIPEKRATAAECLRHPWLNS
In short: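 Single-concentration screen across a panel of 59 protein kinases, with each compound tested at one fixed concentration. The read-out is residual kinase activity relative to control. Panel results are also condensed into a rescaled geometric mean (RGM) selectivity score.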

Row | Compound | inhibition [1] [%] | inhibition [2] [%] | inhibition [3] [%] | inhibition [4] [%] | inhibition [5] [%] | inhibition [6] [%] | inhibition [7] [%] | inhibition [8] [%] | inhibition [9] [%] | inhibition [10] [%]
1 | Cc1n[nH]c2ccnc(NC3CCCCC3)c12 | 0 | 57 | 37 | 60 | 8 | 79 | 0 | 91 | 34 | 10
2 | Cc1n[nH]c2ccnc(Nc3ccc4ncsc4c3)c12 | – | – | 36 | – | – | – | – | – | – | 0
3 | Cc1n[nH]c2ccnc(Nc3ccccc3F)c12 | 0 | 57 | 26 | 45 | 24 | 62 | 0 | 83 | 60 | 17
4 | Cc1n[nH]c2ccnc(OC3CCCCC3)c12 | 0 | 96 | 63 | 82 | 37 | 92 | 19 | 95 | 70 | 20
